Results from ChEMBL document CHEMBL1149148, “Synthesis and structure-activity relationships of novel 7-substituted 1,4-dihydro-4-oxo-1-(2-thiazolyl)-1,8-naphthyridine-3-carboxylic acids as antitumor agents. Part 2” (J Med Chem, 2004).
In brackets after ≈: the same amount, converted by molar mass.

Columns and labels:
P388 = assay: Cytotoxic activity against murine P388 leukemia cells; assay type: functional, cell-based; conditions: Mus musculus
Mus musculus [1] = assay: Ratio of median survival time of treated mice (T) to that of median survival time of controls (C) in mice infected with p388 cells (in vivo) at a dose of 3.13 mg/kg; assay type: functional
Method in brief: (§1)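 BDF1 mice implanted ip with 0.1 mL diluted ascites fluid carrying 10⁶ P388 leukemia cells. Dosing ip on days 1 and 5 after implantation. Test compounds were suspended in 0.4% CMC, and reference drugs were dissolved and diluted in distilled water. Seven mice per group. T/C (%) = median survival time of treated group / median survival time of control group × 100.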

Mus musculus [2] = assay: Ratio of median survival time of treated mice (T) to that of median survival time of controls (C) in mice infected with p388 cells (in vivo) at a dose of 1.56 mg/kg; assay type: functional; method in brief: as §1
Mus musculus [3] = assay: Ratio of median survival time of treated mice (T) to that of median survival time of controls (C) in mice infected with p388 cells (in vivo) at a dose of 0.78 mg/kg; assay type: functional; method in brief: as §1
Mus musculus [4] = assay: Ratio of median survival time of treated mice (T) to that of median survival time of controls (C) in mice infected with p388 cells (in vivo) at a dose of 6.25 mg/kg; assay type: functional; method in brief: as §1
PANC-1 = assay: Cytotoxic activity against human tumor PANC-1 pancreas cells; assay type: functional, cell-based
Method in brief: (§2)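 Hs746T and PANC-1 cells kept in Dulbecco's modified Eagle's medium with 10% FBS. Seeded at (1-2) × 10⁴ cells/mL, 24 h preincubation, then graded compound concentrations for 72 h at 37 °C in 5% CO₂. MTT (5 mg/mL solution) added for 4 h, formazan taken up in DMSO, read at 570/690 nm. IC50 is 50% absorbance reduction relative to control. At least two independent experiments averaged.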

SBC-3 = assay: Cytotoxic activity against human tumor SBC-3 lung cells; assay type: functional, cell-based
Method in brief: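 SBC-3 cells cultured in RPMI 1640 plus 10% FBS. Plated at (1-2) × 10⁴ cells/mL, preincubated 24 h, then compound at various concentrations for 72 h at 37 °C in 5% CO₂. MTT solution (5 mg/mL) for 4 h, DMSO solubilization, absorbance 570 nm with 690 nm reference. IC50 is the dose halving absorbance vs control. Mean of at least two independent runs.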

Hs746T = assay: Cytotoxic activity against human tumor Hs 746.T stomach cells; assay type: functional, cell-based; method in brief: as §2
HL-60 = assay: Cytotoxic activity against human tumor HL-60 leukemia cells; assay type: functional, cell-based
Method in brief: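 HL-60 cells grown in RPMI 1640 with 20% FBS. Seeded at (1-2) × 10⁴ cells/mL, preincubated 24 h, then exposed to a range of compound concentrations for 72 h at 37 °C in 5% CO₂. Read by MTT (5 mg/mL solution, 4 h), formazan dissolved in DMSO, absorbance 570 nm/690 nm. IC50 is the concentration giving 50% absorbance reduction vs control. Mean of at least two independent experiments.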

SCaBER = assay: Cytotoxic activity against human tumor SCaBER bladder cells; assay type: functional, cell-based
Method in brief: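 SCaBER cells maintained in EMEM with 10% FBS and nonessential amino acids. Seeded at (1-2) × 10⁴ cells/mL, 24 h preincubation, then 72 h compound exposure at various concentrations at 37 °C in 5% CO₂. MTT (5 mg/mL) for 4 h, then DMSO, read at 570/690 nm. IC50 is 50% absorbance drop vs control. At least two independent experiments averaged.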

SK-OV-3 = assay: Cytotoxic activity against human tumor SK-OV-3 ovary cells; assay type: functional, cell-based; conditions: SK-OV-3, Female gonad
Method in brief: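 SKOV3 cells grown in RPMI 1640 with 10% heat-inactivated FBS. Cells at (1-2) × 10⁴ cells/mL, preincubated 24 h, treated with graded concentrations for 72 h at 37 °C in 5% CO₂. MTT readout (5 mg/mL, 4 h), formazan in DMSO, absorbance 570 nm/690 nm. IC50 is the concentration for 50% absorbance reduction vs control. Mean of at least two independent experiments.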

Mus musculus [5] = assay: Ratio of median survival time of treated mice (T) to that of median survival time of controls (C) in mice infected with p388 cells (in vivo) at a dose of 12.5 mg/kg; assay type: functional; method in brief: as §1
[6] = Solubility at pH 7.2; assay type: physicochemical; conditions: buffer
Method in brief: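 Water solubility measured in pH 7.2 phosphate buffer, reported in mg/mL.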

Mus musculus [7] = assay: Ratio of median survival time of treated mice (T) to that of median survival time of controls (C) in mice infected with p388 cells (in vivo) at a dose of 25 mg/kg; assay type: functional; method in brief: as §1
Mus musculus [8] = assay: Ratio of median survival time of treated mice (T) to that of median survival time of controls (C) in mice infected with p388 cells (in vivo) at a dose of 50 mg/kg; assay type: functional; method in brief: as §1

## Cl.NC1CCN(c2nc3c(cc2[N+](=O)[O-])c(=O)c(C(=O)O)cn3-c2nccs2)C1 (centres undefined)
P388
  IC50: 2.29 µg/mL

## CISPLATIN
Mus musculus [1]
  T/C: 239%
Mus musculus [2]
  T/C: 186%
Mus musculus [3]
  T/C: 154%
Mus musculus [4]
  T/C: 290%

## CN[C@H]1CN(c2ccc3c(=O)c(C(=O)O)cn(-c4nccs4)c3n2)C[C@H]1OC.Cl
P388
  IC50: 0.02 µg/mL

## Cl.Nc1cc(N2CCC(N)C2)nc2c1c(=O)c(C(=O)O)cn2-c1nccs1 (centres undefined)
P388
  IC50: 0.0081 µg/mL

## Cl.NC1CCN(c2cc(Cl)c3c(=O)c(C(=O)O)cn(-c4nccs4)c3n2)C1 (centres undefined)
P388
  IC50: 0.049 µg/mL

## CN[C@H]1CN(c2ccc3c(=O)c(C(=O)O)cn(-c4nccs4)c3n2)C[C@@H]1OC [VOSAROXIN]
PANC-1
  IC50: 0.388 µg/mL (≈ 0.967 µM)
SBC-3
  IC50: 0.0319 µg/mL (≈ 0.0795 µM)
Hs746T
  IC50: 0.194 µg/mL (≈ 0.483 µM)
HL-60
  IC50: 0.0498 µg/mL (≈ 0.124 µM)
SCaBER
  IC50: 0.121 µg/mL (≈ 0.301 µM)
SK-OV-3
  IC50: 0.266 µg/mL (≈ 0.663 µM)

## Cl.O=C(O)c1cn(-c2nccs2)c2nc(N3CCc4ccccc4C3)ccc2c1=O
P388
  IC50: > 10 µg/mL

## O=C(O)c1cn(-c2nccs2)c2nc(-c3ccccc3)ccc2c1=O
P388
  IC50: 6.33 µg/mL (≈ 18.1 µM)

## CN[C@H]1CN(c2ccc3c(=O)c(C(=O)O)cn(-c4nccs4)c3n2)C[C@@H]1OC.Cl
Mus musculus [1]
  T/C: 225%
Mus musculus [2]
  T/C: 188%
Mus musculus [3]
  T/C: 150%
Mus musculus [5]
  T/C: >375%
[6]
  solubility: 23700 µg/mL
Mus musculus [4]
  T/C: 275%
P388
  IC50: 0.0075 µg/mL
Mus musculus [7]
  T/C: >375%

## Cl.O=C(O)c1cn(-c2nccs2)c2nc(N3CCOCC3)ccc2c1=O
P388
  IC50: 0.12 µg/mL

## CC1CC(N)CN1c1ccc2c(=O)c(C(=O)O)cn(-c3nccs3)c2n1.Cl (centres undefined)
P388
  IC50: 0.11 µg/mL

## Cc1cc(-c2ccc3c(=O)c(C(=O)O)cn(-c4nccs4)c3n2)cc(C)n1
P388
  IC50: 7.37 µg/mL (≈ 19.5 µM)

## CNC1CCN(c2ccc3c(=O)c(C(=O)O)cn(-c4nccs4)c3n2)C1.Cl (centres undefined)
Mus musculus [1]
  T/C: 200%
Mus musculus [5]
  T/C: 300%
[6]
  solubility: 8 µg/mL
P388
  IC50: 0.01 µg/mL
Mus musculus [8]
  T/C: >375%

## CN[C@H]1CN(c2ccc3c(=O)c(C(=O)O)cn(-c4nccs4)c3n2)C[C@@H]1C.Cl
Mus musculus [1]
  T/C: 188%
Mus musculus [5]
  T/C: 288%
[6]
  solubility: 6.2 µg/mL
P388
  IC50: 0.012 µg/mL
Mus musculus [8]
  T/C: 75%

## CC1(N)CCN(c2ccc3c(=O)c(C(=O)O)cn(-c4nccs4)c3n2)C1.Cl (centres undefined)
Mus musculus [1]
  T/C: 150%
Mus musculus [5]
  T/C: 213%
[6]
  solubility: 3.8 µg/mL
P388
  IC50: 0.019 µg/mL
Mus musculus [8]
  T/C: 138%

## C[C@@H]1CN(c2ccc3c(=O)c(C(=O)O)cn(-c4nccs4)c3n2)C[C@H](C)N1.Cl
P388
  IC50: 0.081 µg/mL

## Cl.O=C(O)c1cn(-c2nccs2)c2nc(N3CCCC3)ccc2c1=O
P388
  IC50: 0.066 µg/mL

## CN[C@@H]1CN(c2ccc3c(=O)c(C(=O)O)cn(-c4nccs4)c3n2)C[C@H]1OC.Cl
Mus musculus [1]
  T/C: 163%
Mus musculus [2]
  T/C: 125%
Mus musculus [3]
  T/C: 125%
Mus musculus [5]
  T/C: 238%
[6]
  solubility: 19800 µg/mL
Mus musculus [4]
  T/C: 188%
P388
  IC50: 0.021 µg/mL
Mus musculus [7]
  T/C: 300%

## C#Cc1ccc2c(=O)c(C(=O)O)cn(-c3nccs3)c2n1
P388
  IC50: 2.3 µg/mL (≈ 7.74 µM)

## Cl.O=C(O)c1cn(-c2nccs2)c2nc(N3CCNCC3)ccc2c1=O
P388
  IC50: 0.057 µg/mL

## CCN[C@H]1CN(c2ccc3c(=O)c(C(=O)O)cn(-c4nccs4)c3n2)C[C@@H]1OC.Cl
P388
  IC50: 0.025 µg/mL

## COc1cccc2c1C(=O)c1c(O)c3c(c(O)c1C2=O)C[C@@](O)(C(=O)CO)C[C@@H]3O[C@H]1C[C@H](N)[C@H](O)[C@H](C)O1 [DOXORUBICIN]
Mus musculus [1]
  T/C: 235%
Mus musculus [2]
  T/C: 228%
Mus musculus [3]
  T/C: 173%
Mus musculus [4]
  T/C: 293%
